This passage reports Reactivity and k2 results from ChEMBL document CHEMBL1121848, “Inactivation of trypsin-like proteases by depsipeptides of p-guanidinobenzoic acid” (J Med Chem, 1981).

The target in series [1] is Urokinase-type plasminogen activator (Homo sapiens) (UniProt P00749). The experiment in a line: Compound was evaluated for the reactivity in the inactivation of trypsin like Urokinase-type plasminogen activator. The procedure, abridged:
(§1)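 Each enzyme (10^-6 to 10^-9 M final) was incubated at 25 °C with inhibitor dissolved in water (10^-3 to 10^-6 M final) in 50 mM Pipes, pH 7.0, with 200 mM NaCl. Loss of activity was treated as first-order to give k_app. Reactivity was k_app divided by inhibitor concentration.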

A short description of series [2]: Second order rate constant was determined in the inactivation of HPK. The procedure, abridged:
(§2)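 Trypsin or human plasma kallikrein (10^-6 to 10^-9 M final) was inactivated at 25 °C by ester in water (10^-3 to 10^-6 M final) in 50 mM Pipes, pH 7.0, with 200 mM NaCl. Activity decayed first-order. Individual constants k_2 (min⁻¹) and K_m (M) were resolved for each enzyme.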

Series [3] in a line: Second order rate constant was determined in the inactivation of trypsin. The procedure, abridged:
as §2

The next series deals with Plasminogen. The experiment in a line: Compound was evaluated for the reactivity in the inactivation of trypsin like enzyme plasmin. The procedure, abridged:
as §1

Series [4] can be described thus: Compound was evaluated for the reactivity in the inactivation of trypsin like enzyme. The procedure, abridged: as §1
Series [5] concerns the target Plasma kallikrein (Homo sapiens) (UniProt P03952). The experiment in a line: Compound was evaluated for the reactivity in the inactivation of trypsin like enzyme Human plasma Kallikrein.
The target of another series is Acrosin (Sus scrofa) (UniProt P08001). The experiment in a line: Compound was evaluated for the reactivity in the inactivation of trypsin like boar acrosin.
Chain of Acrosin (Sus scrofa) (P08001 whole entry, looked up): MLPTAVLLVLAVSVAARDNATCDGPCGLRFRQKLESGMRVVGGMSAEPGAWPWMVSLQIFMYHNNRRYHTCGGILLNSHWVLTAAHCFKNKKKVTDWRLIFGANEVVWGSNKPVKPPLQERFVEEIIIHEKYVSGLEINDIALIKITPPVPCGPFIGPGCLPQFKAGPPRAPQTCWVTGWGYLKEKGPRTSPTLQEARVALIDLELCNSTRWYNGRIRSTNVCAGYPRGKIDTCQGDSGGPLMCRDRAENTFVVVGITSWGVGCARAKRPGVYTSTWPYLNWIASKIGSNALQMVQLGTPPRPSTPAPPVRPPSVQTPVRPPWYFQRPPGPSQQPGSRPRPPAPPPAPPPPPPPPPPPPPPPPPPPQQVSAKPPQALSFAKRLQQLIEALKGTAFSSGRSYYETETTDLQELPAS

Chain of Plasma kallikrein (Homo sapiens) (P03952 whole entry, looked up): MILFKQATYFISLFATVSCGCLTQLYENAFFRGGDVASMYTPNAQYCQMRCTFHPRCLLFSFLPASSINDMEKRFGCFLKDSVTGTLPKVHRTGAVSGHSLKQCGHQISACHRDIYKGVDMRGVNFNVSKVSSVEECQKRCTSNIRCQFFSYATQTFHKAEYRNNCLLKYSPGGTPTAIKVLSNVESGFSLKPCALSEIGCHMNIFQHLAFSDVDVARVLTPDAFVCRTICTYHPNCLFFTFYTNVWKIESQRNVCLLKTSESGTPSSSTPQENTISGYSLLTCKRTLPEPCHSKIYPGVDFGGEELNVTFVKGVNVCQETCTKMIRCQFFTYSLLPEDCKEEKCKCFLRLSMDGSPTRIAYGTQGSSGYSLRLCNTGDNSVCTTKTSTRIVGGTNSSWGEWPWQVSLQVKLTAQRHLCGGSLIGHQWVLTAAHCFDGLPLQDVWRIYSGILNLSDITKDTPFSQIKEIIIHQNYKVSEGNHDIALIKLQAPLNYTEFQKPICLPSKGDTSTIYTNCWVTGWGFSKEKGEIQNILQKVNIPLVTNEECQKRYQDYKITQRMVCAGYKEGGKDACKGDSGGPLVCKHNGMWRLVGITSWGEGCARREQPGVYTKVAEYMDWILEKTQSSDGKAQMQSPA

Consider `CC(=O)O.CC(OC(=O)c1ccc(NC(=N)N)cc1)C(=O)NC(Cc1ccccc1)C(N)=O` (centres undefined), for which the Reactivity was 32 in series [1], 743 with Plasminogen, 14200 in series [4] and 3000 in series [5]. In addition, the k2 in series [2] is 0.1 min⁻¹; in series [3] it was 3.7 min⁻¹.
With `CC(=O)O.N=C(N)Nc1ccc(C(=O)OCC(N)=O)cc1`, the Reactivity in series [1] came out at 300; at Acrosin (Sus scrofa) it was 117000; in the series on Plasminogen, 644; in series [4] it was 17000; in series [5], 2800. The k2 in series [2] was 1.25 min⁻¹; in series [3], 0.523 min⁻¹.
For `CC(=O)O.CC(C)C(NC(=O)COC(=O)c1ccc(NC(=N)N)cc1)C(N)=O` (centres undefined), the Reactivity was 5 in series [1]; 114000 at Acrosin (Sus scrofa); 441 with Plasminogen; 11200 in series [4]; 2000 in series [5]. The figures for the k2 in series [2] and in series [3] were 0.87 min⁻¹ and 0.74 min⁻¹, respectively.
For the molecule `CC(=O)O.C[C@H](NC(=O)COC(=O)c1ccc(NC(=N)N)cc1)C(=O)N[C@@H](Cc1ccccc1)C(N)=O`, the k2 is 0.84 min⁻¹ in series [2] and 0.748 min⁻¹ in series [3]. Besides, the Reactivity in series [4] came out at 13400; in series [5] it was 1400.
The matching figures for `CC(=O)O.N=C(N)Nc1ccc(C(=O)OCC(=O)NCC(=O)NCC(N)=O)cc1`: 0.344 min⁻¹, 0.832 min⁻¹, 10200 and 2000.
With `CC(=O)O.CCOC(=O)c1ccc(NC(=N)N)cc1`, the Reactivity is 11 in series [1], 200000 on Acrosin (Sus scrofa), 259 in series [4] and 26 in series [5]. For the same molecule, the k2 in series [3] was 1.89 min⁻¹.
On to `CC(=O)O.N=C(N)Nc1ccc(C(=O)OCC(=O)NC(Cc2ccccc2)C(N)=O)cc1` (centres undefined), for which the Reactivity in series [1] is 21; on Acrosin (Sus scrofa), 207000; with Plasminogen it was 753; in series [4], 46000; in series [5], 8600. The k2 in series [2] amounted to 0.74 min⁻¹; in series [3], 3.24 min⁻¹.
As to `CC(=O)O.N=C(N)Nc1ccc(C(=O)OCC(=O)N[C@@H](Cc2ccccc2)C(=O)N2CCC[C@H]2C(N)=O)cc1`, the k2 was 0.83 min⁻¹ in series [2] and 1.27 min⁻¹ in series [3]. Moreover, the Reactivity in series [4] was 32000; in series [5], 2600.
